What was measured:
MCF7 [1] = assay: In vitro cytotoxicity of compound against MCF-7 cell line expressed as percent of viable cells compared to untreated control at a concentration of 10 uM; type: functional, cell-based; details: Homo sapiens
Summary of the method: (§1)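 First screen: exponential-phase MCF-7 cells (DMEM with 25 mM HEPES, 10% FCS, 37 °C, 5% CO2), 250000/well, given the ferrocenium salt 5–500 μM continuously for 48 h from 24 h after seeding. MTT (5 mg/mL in saline) added for 60 min; formazan read at 570 nm with 690 nm correction. Percent viable versus untreated control; mean of three replications.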

MCF7 [2] = assay: In vitro cytotoxicity of compound against MCF-7 cell line expressed as percent of viable cells compared to untreated control at a concentration of 100 uM; type: functional, cell-based; details: Homo sapiens; summary of the method: as §1
MCF7 [3] = assay: In vitro cytotoxicity of compound against MCF-7 cell line expressed as percent of viable cells compared to untreated control at a concentration of 5 uM; type: functional, cell-based; details: Homo sapiens; summary of the method: as §1
MCF7 [4] = assay: In vitro cytotoxicity of compound against MCF-7 cell line expressed as percent of viable cells compared to untreated control at a concentration of 50 uM; type: functional, cell-based; details: Homo sapiens; summary of the method: as §1
MCF7 [5] = assay: In vitro cytotoxicity of compound against MCF-7 cell line expressed as percent of viable cells compared to untreated control at a concentration of 500 uM; type: functional, cell-based; details: Homo sapiens; summary of the method: as §1
MCF7 [6] = assay: Concentration required to reduce to 50% the number of MCF-7 cells with respect to untreated control after exposure to compound for 24 h; type: functional, cell-based, Homo sapiens
Summary of the method: (§2)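 MCF-7 cells (DMEM with 25 mM HEPES, 2 mM L-glutamine, 10% FCS; 37 °C, 5% CO2) in exponential growth, 250000 cells/well, dosed after 24 h at 10, 50, 100, 500 μM for 2, 12, 24 or 48 h. Medium then replaced; MTT read at 570 nm (690 nm background) 5 days from start, versus time-matched washed control. IC50 from three replications.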

MCF7 [7] = assay: In vitro cytotoxicity against MCF-7 cell line expressed as percent of viable cells compared to untreated control at a concentration of 20 uM; type: functional, cell-based; details: Homo sapiens
Summary of the method: (§3)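 Exponential-phase MCF-7 cells, grown in DMEM with 25 mM HEPES, 2 mM L-glutamine and 10% FCS at 37 °C and 5% CO2, were seeded at 250000 cells/well. After 24 h they got a single agent for 24 h at 10, 20, 35, 50 or 70 μM, then fresh medium. Viability was read by MTT (570 nm, 690 nm background) 5 days from treatment start, as % of untreated control.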

MCF7 [8] = assay: In vitro cytotoxicity against MCF-7 cell line expressed as percent of viable cells compared to untreated control at a concentration of 35 uM; type: functional, cell-based; details: Homo sapiens; summary of the method: as §3
MCF7 [9] = assay: In vitro cytotoxicity against MCF-7 cell line expressed as percent of viable cells compared to untreated control at a concentration of 50 uM; type: functional, cell-based; details: Homo sapiens; summary of the method: as §3
MCF7 [10] = assay: In vitro cytotoxicity against MCF-7 cell line expressed as percent of viable cells compared to untreated control at a concentration of 70 uM; type: functional, cell-based; details: Homo sapiens; summary of the method: as §3
MCF7 [11] = assay: In vitro cytotoxicity against MCF-7 cell line expressed as percent of viable cells compared to untreated control at a concentration of 10 uM; type: functional, cell-based; details: Homo sapiens; summary of the method: as §3
MCF7 [12] = assay: Concentration required to reduce to 50% the number of MCF-7 cells with respect to untreated control after exposure to compound for 12 h; type: functional, cell-based, Homo sapiens; summary of the method: as §2
MCF7 [13] = assay: Concentration required to reduce to 50% the number of MCF-7 cells with respect to untreated control after exposure to compound for 2 h; type: functional, cell-based, Homo sapiens; summary of the method: as §2
MCF7 [14] = assay: Concentration required to reduce to 50% the number of MCF-7 cells with respect to untreated control after exposure to compound for 48 h; type: functional, cell-based, Homo sapiens; summary of the method: as §2
MCF7 [15] = assay: In vitro cytotoxicity against MCF-7 cell line expressed as percent of viable cells compared to untreated control at a concentration of 10 uM for 24 h; type: functional, cell-based; details: Homo sapiens
Summary of the method: (§4)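 Viability in MCF-7 cells (DMEM, 25 mM HEPES, 10% FCS, 37 °C, 5% CO2) seeded 250000/well and treated after 24 h for 24 h. Medium then replaced with fresh; MTT formazan read at 570 nm minus 690 nm, 5 days after treatment start. Percent of the untreated control washed at the same time; mean of three independent experiments.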

MCF7 [16] = assay: In vitro cytotoxicity against MCF-7 cell line expressed as percent of viable cells compared to untreated control at a concentration of 100 uM for 24 h; type: functional, cell-based; details: Homo sapiens; summary of the method: as §4
MCF7 [17] = assay: In vitro cytotoxicity against MCF-7 cell line expressed as percent of viable cells compared to untreated control at a concentration of 50 uM for 24 h; type: functional, cell-based; details: Homo sapiens; summary of the method: as §4
MCF7 [18] = assay: In vitro cytotoxicity against MCF-7 cell line expressed as percent of viable cells compared to untreated control at a concentration of 500 uM for 24 h; type: functional, cell-based; details: Homo sapiens; summary of the method: as §4
MCF7 [19] = assay: In vitro cytotoxicity against MCF-7 cell line as percent of viable cells compared to control at a concentration of 15 uM; type: functional, cell-based; details: Homo sapiens
MCF7 [20] = assay: In vitro cytotoxicity against MCF-7 cell line as percent of viable cells compared to control at a concentration of 20 uM; type: functional, cell-based; details: Homo sapiens
MCF7 [21] = assay: In vitro cytotoxicity against MCF-7 cell line as percent of viable cells compared to control at a concentration of 30 uM; type: functional, cell-based; details: Homo sapiens
MCF7 [22] = assay: In vitro cytotoxicity against MCF-7 cell line as percent of viable cells compared to control at a concentration of 40 uM; type: functional, cell-based; details: Homo sapiens
MCF7 [23] = assay: In vitro cytotoxicity against MCF-7 cell line as percent of viable cells compared to control at a concentration of 5 uM; type: functional, cell-based; details: Homo sapiens
MCF7 [24] = assay: In vitro cytotoxicity against MCF-7 cell line as percent of viable cells compared to control at a concentration of 10 uM; type: functional, cell-based; details: Homo sapiens

Substance: 1,1'-dimethylferrocenium tetrafluoroborate
- Viable cells (MCF7 [1]): 100%
- Viable cells (MCF7 [2]): 90%
- Viable cells (MCF7 [3]): 99%
- Viable cells (MCF7 [4]): 93%
- Viable cells (MCF7 [5]): 17%

Substance: BLEOMYCIN [listing 1 of 2 here]
- IC50 (MCF7 [6]): 53 µM

Substance: BLEOMYCIN [listing 2 of 2 here]
- Viable cells (MCF7 [7]): 65%
- Viable cells (MCF7 [8]): 57%
- Viable cells (MCF7 [9]): 48%
- Viable cells (MCF7 [10]): 51%
- Viable cells (MCF7 [11]): 69%

Substance: DECAMETHYLFERROCENIUM TETRAFLUOROBORATE
- IC50 (MCF7 [12]): 74 µM
- IC50 (MCF7 [13]): 86 µM
- IC50 (MCF7 [6]): 58 µM
- IC50 (MCF7 [14]): 35 µM

Substance: FERROCENIUM TETRAFLUOROBORATE [listing 1 of 2 here]
- IC50 (MCF7 [12]): 238 µM
- IC50 (MCF7 [13]): 308 µM
- IC50 (MCF7 [6]): 256 µM
- IC50 (MCF7 [14]): 249 µM

Substance: FERROCENIUM TETRAFLUOROBORATE [listing 2 of 2 here]
- Viable cells (MCF7 [1]): 98%
- Viable cells (MCF7 [2]): 99%
- Viable cells (MCF7 [3]): 100%
- Viable cells (MCF7 [4]): 100%
- Viable cells (MCF7 [5]): 13%

Substance: FERROCENIUMBORONIC ACID TETRAFLUOROBORATE
- Viable cells (MCF7 [1]): 101%
- Viable cells (MCF7 [2]): 98%
- Viable cells (MCF7 [3]): 102%
- Viable cells (MCF7 [4]): 101%
- Viable cells (MCF7 [5]): 8%

Substance: [sequence] ACID TETRAFLUOROBORATE
- Viable cells (MCF7 [1]): 98%
- Viable cells (MCF7 [2]): 97%
- Viable cells (MCF7 [3]): 100%
- Viable cells (MCF7 [4]): 97%
- Viable cells (MCF7 [5]): 17%

Substance: [sequence] TETRAFLUOROBORATE
- Viable cells (MCF7 [15]): 99%
- Viable cells (MCF7 [16]): 14%
- Viable cells (MCF7 [17]): 64%
- Viable cells (MCF7 [18]): 4%
- Viable cells (MCF7 [1]): 88%
- Viable cells (MCF7 [2]): 10%
- Viable cells (MCF7 [3]): 100%
- Viable cells (MCF7 [4]): 32%
- Viable cells (MCF7 [5]): 11%
- Viable cells (MCF7 [19]): 34%
- Viable cells (MCF7 [20]): 13%
- Viable cells (MCF7 [21]): 7%
- Viable cells (MCF7 [22]): 3%
- Viable cells (MCF7 [23]): 94%
- Viable cells (MCF7 [24]): 88%
